The text below walks through data of PubChem BioAssay.

Active and inactive are the calls of the source.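 The calls were made as follows, unless noted: active = inhibition above 20% together with a positive visual image hit; inconclusive = visual image hit but inhibition not above 20%; inactive = no visual image hit.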

Assay [1] can be described thus: inhibitors of TNFa-induced NFkB p65 translocation, primary screen, imaging, HUVEC, MLSMR starter and 10KST1 sets (AID 438).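 Also: compound added about 3h40 before a 20 min TNFalpha stimulation.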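 As to inhibition: signal is the nuclear over cytoplasmic p65 intensity ratio per well.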 To be noted: HUVEC TNFa-induced p65 nuclear translocation; cell count: measured here: nuclei count (cytotoxicity indicator), at 2.08 µM; inhibition: at 2 µM, stronger effect = higher value, 0% TNFa-plus-vehicle, 100% no-TNFa wells.
The nature of assay [2]: inhibitors of E-selectin induction by TNFa, primary screen, imaging, HUVEC, immunofluorescence, MLSMR starter and 10KST1 sets (AID 487;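 active = visually confirmed hit in the image check and inhibition above 20%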;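 as to inhibition: signal is fraction of cell area covered by stained E-selectin grains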;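 as to nuclei count: 100% = median nuclei count of all wells on the same plate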). Conditions: HUVEC TNFalpha-induced E-selectin immunofluorescence imaging, at 2 µM; inhibition: stronger effect = higher value; nuclei count: measured here: cell number, toxicity.
Assay [3] in a line: DUSP6 inhibitors restoring Erk phosphorylation by chemical complementation, primary imaging in DUSP6-transfected HeLa (AID 609;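 active = compounds giving at least 50% inhibition in the cell-based MKP-3 phosphatase rescue imaging test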;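 as to inhibition: phospho-Erk level distribution per well compared with pooled transfected vehicle control wells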). Conditions: HeLa MKP-3 transfected, phospho-Erk imaging KS statistic, at 10 µM, cells stimulated with TPA for 15 min.
Assay [4] addresses Dual specificity protein phosphatase 6 (Homo sapiens) (UniProt Q16828). Described as above. To be noted: HeLa MKP-3 transfected, phospho-Erk imaging KS statistic; at 10 µM; stronger effect = higher value; cells stimulated with TPA for 15 min.
For assay [5], the target named is Voltage-gated potassium channel subunit beta-2 (Rattus norvegicus) (UniProt P62483). Description: KvBeta enzyme negative modulators, primary screen, biochemical, NADPH fluorescence (AID 622;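 active = fluorescence slope higher than the sample average by over 3 SD, cut at about -0.22 in these data, passing the limit was not always enough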;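 also: slope of raw intensity against log time taken from 70 to 1610 s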). Conditions: recombinant KvBeta, 4-cyanobenzaldehyde reduction, at 10 µM, stronger effect = higher value.
Assay [6] has the same target. In words: KvBeta positive modulators, primary screen, biochemical, NADPH fluorescence (AID 623;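 active = NADPH fluorescence slope more negative than the mean of all samples by about 3 SD, 99.7% confidence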;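 also: fluorescence intensity change per second fitted from 20 to 320 s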). To be noted: Recombinant KvBeta, NADPH fluorescence decrease slope, 10 min; at 10 µM; stronger effect = lower value.
Assay [7] concerns the target Alpha-2C adrenergic receptor (Homo sapiens) (UniProt P18825). In words: modulators of alpha2C/GIRK thallium flux, primary screen, cell-based, HEK293 alpha2C/GIRK1/2 (AID 624;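 active = fluorescence slope after compound addition differing from the mean of all screened samples at 99.7% confidence, in either direction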;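 also: slope of fluorescence ratio to pre-addition baseline per second over 15 to 24 s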). Conditions: thallium flux BTC fluorescence, at 10 µM, actives lie on both sides.
Assay [8] in a line: inhibitors of larval lipid processing in zebrafish, primary screen, whole organism, PED6 fluorescence, gall bladder and intestine (AID 686;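 active = a full or partial loss of lipid-probe fluorescence in the fish gall bladder, intestine or both, judged by eye; inactive = no fluorescence loss, or compound toxic to the fish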;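 also: larvae 5 to 7 days old with five fish per well; signal comes from phospholipase A2 cleavage of quenched PED6 carried via bile; overnight exposure to compound and PED6 before scoring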). Conditions: Zebrafish larvae PED6 lipid processing, fluorescence scoring; screened at 20 µM (by protocol). The gist of the method:
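System: live zebrafish larvae aged 5-7 days, whole organism; measure: graded gall bladder and intestinal fluorescence inhibition per well; incubation: overnight exposure; reagent: ingested quenched lipid PED6 at 100 nM; signal: By-eye fluorescence microscopy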

A short description of assay [9]: inhibitors of Chlamydomonas gravitaxis, primary screen, whole organism, Chlamydomonas reinhardtii, WT vs cilia-less mutant, absorbance, 96-well (AID 463189;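 active = inhibition at or above 50% relative to wild type and mutant plate controls; inactive = inhibition below 50%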;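 also: 0% = wild type cc124 cells in DMSO and 100% = ciliumless bld1 mutant cells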). To be noted: OD600 absorbance, 2 days, at 10 µM, stronger effect = higher value.
[10] abbreviates: measured here: cell density z-score.
The mark [11] stands for this setting: measured here: nuclear c-Myc green intensity z-score.
Setting [12] is: measured here: nuclear pErk red intensity z-score, stronger effect = higher value.

Chain of Dual specificity protein phosphatase 6 (Homo sapiens) (Q16828 whole entry, looked up): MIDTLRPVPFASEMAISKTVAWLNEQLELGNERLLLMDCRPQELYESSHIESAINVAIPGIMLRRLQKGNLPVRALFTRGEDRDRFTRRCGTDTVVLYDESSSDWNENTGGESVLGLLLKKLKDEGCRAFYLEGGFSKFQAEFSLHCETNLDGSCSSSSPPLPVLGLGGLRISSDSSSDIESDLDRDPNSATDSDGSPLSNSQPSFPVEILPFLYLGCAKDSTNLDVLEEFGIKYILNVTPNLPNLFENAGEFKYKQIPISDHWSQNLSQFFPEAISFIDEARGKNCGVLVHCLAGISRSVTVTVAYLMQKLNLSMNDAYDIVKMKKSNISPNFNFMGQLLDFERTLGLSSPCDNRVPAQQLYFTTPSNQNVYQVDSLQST
Chain of Voltage-gated potassium channel subunit beta-2 (Rattus norvegicus) (P62483 whole entry, looked up): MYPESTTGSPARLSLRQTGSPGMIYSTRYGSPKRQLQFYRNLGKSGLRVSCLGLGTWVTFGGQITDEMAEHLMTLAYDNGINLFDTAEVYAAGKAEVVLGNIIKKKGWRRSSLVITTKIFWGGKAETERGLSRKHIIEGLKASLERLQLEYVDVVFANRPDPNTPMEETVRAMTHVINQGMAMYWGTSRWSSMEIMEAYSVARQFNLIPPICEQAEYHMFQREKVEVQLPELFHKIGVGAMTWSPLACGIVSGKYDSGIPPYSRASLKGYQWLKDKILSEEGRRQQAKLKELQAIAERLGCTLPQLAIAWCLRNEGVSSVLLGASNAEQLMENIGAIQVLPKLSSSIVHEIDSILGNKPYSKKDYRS
Chain of Alpha-2C adrenergic receptor (Homo sapiens) (P18825 whole entry, looked up): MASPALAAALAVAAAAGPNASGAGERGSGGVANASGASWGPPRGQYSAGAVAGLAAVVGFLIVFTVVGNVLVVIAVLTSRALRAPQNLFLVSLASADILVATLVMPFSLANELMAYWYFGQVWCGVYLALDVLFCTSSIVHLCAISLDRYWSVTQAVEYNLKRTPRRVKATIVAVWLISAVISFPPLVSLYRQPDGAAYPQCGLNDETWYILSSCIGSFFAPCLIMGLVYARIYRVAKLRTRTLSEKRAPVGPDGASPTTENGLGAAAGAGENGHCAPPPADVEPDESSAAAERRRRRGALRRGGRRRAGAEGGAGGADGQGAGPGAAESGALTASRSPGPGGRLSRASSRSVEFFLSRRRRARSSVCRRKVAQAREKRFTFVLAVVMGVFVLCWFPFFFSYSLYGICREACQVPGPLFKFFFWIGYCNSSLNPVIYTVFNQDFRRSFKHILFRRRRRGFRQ

Consider `CCOC(=O)C1Cc2c([nH]c3ccccc23)C(C)N1` (centres undefined), for which the cell count in assay [1] was 640. For the same molecule, the inhibition is -12.2% (inactive) in assay [1], -61.9% (inactive) in [2], -18.6% (inactive) in [4] and -12.3% (inactive) in [9]. In addition, the nuclei count in assay [2] was 176%. Moreover, the z-score in assay [3] (setting [10]) is -0.293; in [3] (setting [11]) it was -0.384; in assay [3] (setting [12]) it was -0.135. The fluorescence slope in assay [5] is -0.422 (inactive). In [6], the NADPH fluorescence slope was -5.9e-05 (inactive). Besides, the slope in assay [7] is 0.00514 (inactive). In addition, the molecule was classed as inactive in [8].
In the case of `CCOC(=O)CC(=O)CSc1nc2c(cc1C#N)CCCCCC2`, the cell count in assay [1] was 706. For the same molecule, the inhibition in assay [1] was -1.3% (inactive); in assay [2] it was 25.1% (inactive); in assay [4], -8.95% (inactive); in assay [9] it was 0.237% (inactive). For the same molecule, in assay [2], the nuclei count was determined as 180%. Moreover, the z-score in assay [3] (setting [10]) was -0.436; in assay [3] (setting [11]) it was -0.188; in assay [3] (setting [12]) it was -0.491. For the same molecule, the fluorescence slope in assay [5] is -0.285 (inactive). For the same molecule, in [6], the NADPH fluorescence slope is -5.2e-06 (inactive). Moreover, in [7], the slope was 0.00458 (inactive). In addition, in assay [8], the outcome was inactive.
In the case of `CCOC(=O)c1[nH]c2cc3c(cc2c1NC(=O)CN1CCC(C)CC1)OCO3`, the cell count in assay [1] was 554. Further, the inhibition was -1.1% (inactive) in assay [1], -6.5% (inactive) in assay [2], 1.6e-07% (inactive) in [4] and -6.78% (inactive) in [9]. This molecule also came in with a nuclei count in assay [2] of 155%. Further, the z-score in assay [3] (setting [10]) is -0.767; in assay [3] (setting [11]), 1.52; in assay [3] (setting [12]) it was -0.0577. Further, the fluorescence slope in assay [5] is -0.27 (inactive). Further, the NADPH fluorescence slope in [6] was 6.7e-06 (inactive). Besides, the slope in assay [7] was 0.00467 (inactive). For the same molecule, the result in assay [8] was inactive.
`CCC(=O)OC1=C2C(=Nc3c(c(=O)n(C)c(=O)n3C)C2c2ccccc2)c2ccccc21` (centres undefined): the cell count in [1] is 509. In addition, the inhibition is -2.9% (inactive) in assay [1], -57.1% (inactive) in assay [2], 1.9e-07% (inactive) in assay [4] and 15.5% (inactive) in assay [9]. The nuclei count in [2] is 75.2%. The results for the z-score in assay [3] (setting [10]), in assay [3] (setting [11]) and in assay [3] (setting [12]) were -0.341, 0.242 and 0.679, respectively. The fluorescence slope in assay [5] is -0.505 (inactive). For the same molecule, in assay [6], the NADPH fluorescence slope is -5.2e-05 (inactive). Moreover, in [7], the slope is 0.00546 (inactive). Moreover, the result in assay [8] was inactive.
With `CCOP(=O)(c1ccccc1)C1(C#N)CCCC1` (centres undefined), in assay [1], the cell count was found to be 492. The inhibition is -9.6% (inactive) in [1], -215% (inactive) in assay [2], -3.98% (inactive) in assay [4] and 4.97% (inactive) in assay [9]. Moreover, the nuclei count in [2] amounted to 150%. Besides, the z-score in [3] (setting [10]) was -1.11; in assay [3] (setting [11]), -1.86; in assay [3] (setting [12]) it was 0.943. For the same molecule, in assay [5], the fluorescence slope is -0.513 (inactive). Moreover, the NADPH fluorescence slope in [6] was -0.000169 (inactive). The slope in assay [7] was 0.00467 (inactive). In addition, in assay [8], the outcome is “inactive; toxic”.
Turning to `COc1ccc(C2C(C#N)=C(N)SC(N)=C2C#N)cc1OC`, the cell count in assay [1] was found to be 280. For the same molecule, the inhibition is -16.8% (inactive) in assay [1], -21.6% (inactive) in [2], -10.5% (inactive) in assay [4] and -3.02% (inactive) in assay [9]. Further, the nuclei count in assay [2] is 85.8%. In addition, the z-score in [3] (setting [10]) is 0.114; in [3] (setting [11]), 1.01; in assay [3] (setting [12]) it was -1.06. Besides, in assay [5], the fluorescence slope was -0.401 (inactive). The NADPH fluorescence slope in assay [6] was -5.5e-05 (inactive). The slope in assay [7] is 0.00592 (inactive). Further, the molecule was called inactive in assay [8].
In the case of `Cc1c(NC(=O)C(CC(=O)O)NCc2ccco2)c(=O)n(-c2ccccc2)n1C` (centres undefined), in assay [1], the cell count stood at 357. The inhibition in assay [1] was -8% (inactive); in assay [2], -112% (inactive); in assay [4], -5.26% (inactive); in assay [9] it was -0.003% (inactive). The molecule further gave a nuclei count in [2] of 164%. Further, the z-score in [3] (setting [10]) is -0.725; in assay [3] (setting [11]), 2.03; in assay [3] (setting [12]) it was 1.41. For the same molecule, the fluorescence slope in assay [5] was -0.44 (inactive). Further, the NADPH fluorescence slope in assay [6] is -0.000144 (inactive). For the same molecule, the slope in [7] was 0.00721 (inactive). Moreover, the molecule was called inactive in [8].
Turning to `CCOC(=O)COc1nc(N(C)C)nc(N(C)C)n1`, in [1], the cell count amounted to 634. Further, the inhibition was -15% (inactive) in assay [1], -349% (inactive) in assay [2], 7.48% (inactive) in assay [4] and -0.47% (inactive) in assay [9]. Moreover, the nuclei count in assay [2] turned out to be 183%. Also, the z-score came out at 0.237 in assay [3] (setting [10]), 0.0213 in [3] (setting [11]) and 0.713 in assay [3] (setting [12]). Also, in [5], the fluorescence slope is -0.492 (inactive). Besides, in assay [6], the NADPH fluorescence slope was -0.000101 (inactive). In assay [7], the slope was 0.00583 (inactive). Besides, the molecule was classed as inactive in assay [8].
As to `CC1(C)C/C(=C(/C#N)C(N)=O)CCO1`, the cell count in [1] is 575. Also, the inhibition is -11.9% (inactive) in assay [1], -42.1% (inactive) in [2], -8.95% (inactive) in [4] and -18.4% (inactive) in assay [9]. Moreover, the nuclei count in [2] was determined as 110%. Further, the z-score in assay [3] (setting [10]) is 0.299; in assay [3] (setting [11]) it was 1.82; in [3] (setting [12]), -0.278. For the same molecule, the fluorescence slope in assay [5] was -0.392 (inactive). In addition, the NADPH fluorescence slope in [6] was 4.5e-06 (inactive). For the same molecule, the slope in assay [7] is 0.00848 (inactive). The molecule was called inactive in assay [8].
Turning to `O=C1CCC(=O)N1CNc1ccccn1`, in [1], the cell count is 493. Also, the inhibition was -5% (inactive) in assay [1], -53.8% (inactive) in assay [2], 7.93% (inactive) in assay [4] and 23.2% (inactive) in assay [9]. In [2], this molecule registered a nuclei count of 99.7%. The values for the z-score in [3] (setting [10]), in assay [3] (setting [11]) and in assay [3] (setting [12]) were -0.594, -0.186 and -0.375, respectively. The fluorescence slope in assay [5] is -0.495 (inactive). Also, the NADPH fluorescence slope in assay [6] was -5.8e-05 (inactive). In addition, in [7], the slope was 0.00525 (inactive). In addition, the molecule was called inactive in assay [8].
As for `Cc1c(/C(O)=C2/C(=O)C(=O)N(CCCN3CCOCC3)C2c2ccncc2)cnn1-c1ccccc1` (centres undefined), in assay [1], the cell count was found to be 518. Besides, the inhibition was 8.4% (inactive) in assay [1], -181% (inactive) in assay [2], 8.76% (inactive) in [4] and 15.5% (inactive) in assay [9]. In assay [2], this molecule had a nuclei count of 149%. In addition, the z-score in assay [3] (setting [10]) is 0.69; in assay [3] (setting [11]), 0.756; in [3] (setting [12]), -0.189. The fluorescence slope in assay [5] is -0.552 (inactive). The NADPH fluorescence slope in assay [6] was -1.5e-05 (inactive). In addition, the slope in assay [7] was 0.00511 (inactive). Moreover, the outcome in [8] was inactive.
`Cn1nnnc1SCC(=O)NCC(=O)c1ccccc1`: in assay [1], the cell count was 527. Also, the inhibition in assay [1] was -4.5% (inactive); in [2] it was -74.2% (inactive); in assay [4] it was -7.01% (inactive); in [9] it was 10.2% (inactive). The nuclei count in assay [2] was found to be 146%. In addition, the z-score is 0.246 in assay [3] (setting [10]), -1.91 in assay [3] (setting [11]) and 0.111 in assay [3] (setting [12]). Further, the fluorescence slope in assay [5] was -0.527 (inactive). The NADPH fluorescence slope in assay [6] is -6.9e-05 (inactive). For the same molecule, the slope in assay [7] was 0.00467 (inactive). For the same molecule, the call in assay [8] was inactive.
On to `Cc1cc(=O)oc2cc(OCCSCCN3CCOCC3)ccc12`, for which the cell count in assay [1] turned out to be 382. Further, the inhibition in assay [1] was -4.7% (inactive); in assay [2], -171% (inactive); in assay [4], 15.1% (inactive); in assay [9], -5.19% (inactive). The molecule further registered a nuclei count in assay [2] of 162%. In addition, the z-score stood at 1.19 in [3] (setting [10]), 0.929 in [3] (setting [11]) and 0.186 in assay [3] (setting [12]). For the same molecule, in assay [5], the fluorescence slope was -0.358 (inactive). In assay [6], the NADPH fluorescence slope is -6.2e-05 (inactive). Besides, the slope in assay [7] was 0.00648 (inactive). The molecule was classed as inactive in assay [8].

As a reminder, the inhibition is the change of the read-out against control, counted positive when it falls.
